{"source": "ChEMBL document CHEMBL1121628", "about": "“Synthesis of isomeric thienobenzothiazines and their effect on dopamine metabolism in rat brain” (1980)", "type_in_all_cases": "functional", "key": {"Rattus norvegicus [1]": {"species_on_record": "Rattus norvegicus", "assay": "Effective dose causing a homovanillic acid (HVA) concentration three fold the control level in rat striatum", "how_it_was_run": "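Male albino Wistar rats (180-250 g) received drug i.p. in 0.9% NaCl with a little ascorbic acid, made fresh and kept from light. Controls got saline-ascorbic acid. Rats were decapitated 2 h later and the corpus striatum dissected. HVA was read fluorometrically as the mean of left and right striata. Four to six doses, 3-6 rats each; threefold-HVA dose taken from log dose-response curves.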"}, "Rattus norvegicus [2]": {"system": "Rattus norvegicus", "assay": "Tested for neuroleptic activity by measuring the increase in homovanillic acid (HVA) level in rat corpus striatum at dosage of 20 umol/kg", "how_it_was_run": "(§1)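 Wistar male rats (180-250 g) were dosed i.p. at the stated level in fresh, light-protected 0.9% NaCl with a little ascorbic acid; controls received saline-ascorbic acid. They were decapitated at 2 h and the corpus striatum removed. HVA was assayed by a semiautomatic fluorometric method, averaging both striata, with 3-6 rats per dose. Values are expressed as % of control HVA.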"}, "Rattus norvegicus [3]": {"system": "Rattus norvegicus", "assay": "Tested for neuroleptic activity by measuring the increase in homovanillic acid (HVA) level in rat corpus striatum at dosage of 30 umol/kg", "how_it_was_run": "as §1"}, "Rattus norvegicus [4]": {"system": "Rattus norvegicus", "assay": "Tested for neuroleptic activity by measuring the increase in homovanillic acid (HVA) level in rat corpus striatum at dosage of 50 umol/kg", "how_it_was_run": "as §1"}, "Rattus norvegicus [5]": {"system": "Rattus norvegicus", "assay": "Tested for neuroleptic activity by measuring the increase in homovanillic acid (HVA) level in rat nucleus accumbens at dosage of 10 umol/kg"}, "Rattus norvegicus [6]": {"system": "Rattus norvegicus", "assay": "Tested for neuroleptic activity by measuring the increase in homovanillic acid (HVA) level in rat nucleus accumbens at dosage of 30 umol/kg"}, "Rattus norvegicus [7]": {"system": "Rattus norvegicus", "assay": "Tested for neuroleptic activity by measuring the increase in homovanillic acid (HVA) level in rat nucleus accumbens at dosage of 50 umol/kg"}, "Rattus norvegicus [8]": {"system": "Rattus norvegicus", "assay": "Tested for neuroleptic activity by measuring the increase in homovanillic acid (HVA) level in rat tuberculum olfactorium at dosage of 10 umol/kg", "how_it_was_run": "(§2)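 Freshly made in 0.9% NaCl with a little ascorbic acid and kept from light, given ip to male Wistar rats (180-250 g); controls got saline-ascorbic acid. Rats decapitated 2 h post-dose and the brain region dissected. HVA was measured by a semiautomatic fluorometric method and expressed as % of control levels. 3-6 rats per dose.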"}, "Rattus norvegicus [9]": {"system": "Rattus norvegicus", "assay": "Tested for neuroleptic activity by measuring the increase in homovanillic acid (HVA) level in rat tuberculum olfactorium at dosage of 20 umol/kg", "how_it_was_run": "as §2"}, "Rattus norvegicus [10]": {"system": "Rattus norvegicus", "assay": "Tested for neuroleptic activity by measuring the increase in homovanillic acid (HVA) level in rat corpus striatum at dosage of 10 umol/kg", "how_it_was_run": "as §1"}, "Rattus norvegicus [11]": {"system": "Rattus norvegicus", "assay": "Tested for neuroleptic activity by measuring the increase in homovanillic acid (HVA) level in rat tuberculum olfactorium at dosage of 30 umol/kg", "how_it_was_run": "as §2"}, "Rattus norvegicus [12]": {"system": "Rattus norvegicus", "assay": "Tested for neuroleptic activity by measuring the increase in homovanillic acid (HVA) level in rat tuberculum olfactorium at dosage of 50 umol/kg", "how_it_was_run": "as §2"}, "Rattus norvegicus [13]": {"system": "Rattus norvegicus", "assay": "Tested for neuroleptic activity by measuring the increase in homovanillic acid (HVA) level in rat nucleus accumbens at dosage of 20 umol/kg"}, "Rattus norvegicus [14]": {"system": "Rattus norvegicus", "assay": "Tested for neuroleptic activity by measuring the increase in homovanillic acid (HVA) level in rat corpus striatum at dosage of 15 umol/kg", "how_it_was_run": "as §1"}, "Rattus norvegicus [15]": {"system": "Rattus norvegicus", "assay": "Tested for neuroleptic activity by measuring the increase in homovanillic acid (HVA) level in rat corpus striatum at dosage of 25 umol/kg", "how_it_was_run": "as §1"}, "Rattus norvegicus [16]": {"system": "Rattus norvegicus", "assay": "Tested for neuroleptic activity by measuring the increase in homovanillic acid (HVA) level in rat corpus striatum at dosage of 5 umol/kg", "how_it_was_run": "as §1"}, "Rattus norvegicus [17]": {"system": "Rattus norvegicus", "assay": "Tested for neuroleptic activity by measuring the increase in homovanillic acid (HVA) level in rat nucleus accumbens at dosage of 15 umol/kg", "how_it_was_run": "as §2"}, "Rattus norvegicus [18]": {"system": "Rattus norvegicus", "assay": "Tested for neuroleptic activity by measuring the increase in homovanillic acid (HVA) level in rat nucleus accumbens at dosage of 25 umol/kg"}, "Rattus norvegicus [19]": {"system": "Rattus norvegicus", "assay": "Tested for neuroleptic activity by measuring the increase in homovanillic acid (HVA) level in rat nucleus accumbens at dosage of 5 umol/kg"}, "Rattus norvegicus [20]": {"system": "Rattus norvegicus", "assay": "Tested for neuroleptic activity by measuring the increase in homovanillic acid (HVA) level in rat tuberculum olfactorium at dosage of 15 umol/kg", "how_it_was_run": "as §2"}, "Rattus norvegicus [21]": {"system": "Rattus norvegicus", "assay": "Tested for neuroleptic activity by measuring the increase in homovanillic acid (HVA) level in rat tuberculum olfactorium at dosage of 25 umol/kg", "how_it_was_run": "as §2"}, "Rattus norvegicus [22]": {"system": "Rattus norvegicus", "assay": "Tested for neuroleptic activity by measuring the increase in homovanillic acid (HVA) level in rat tuberculum olfactorium at dosage of 5 umol/kg", "how_it_was_run": "as §2"}, "Rattus norvegicus [23]": {"system": "Rattus norvegicus", "assay": "Tested for neuroleptic activity by measuring the increase in homovanillic acid (HVA) level in rat corpus striatum at dosage of 75 umol/kg", "how_it_was_run": "as §1"}, "Rattus norvegicus [24]": {"system": "Rattus norvegicus", "assay": "Tested for neuroleptic activity by measuring the increase in homovanillic acid (HVA) level in rat nucleus accumbens at dosage of 75 umol/kg"}, "Rattus norvegicus [25]": {"system": "Rattus norvegicus", "assay": "Tested for neuroleptic activity by measuring the increase in homovanillic acid (HVA) level in rat tuberculum olfactorium at dosage of 75 umol/kg", "how_it_was_run": "as §2"}}, "data": [{"compound": "CN(C)CCCN1c2cc(Cl)ccc2Sc2ccsc21", "values": [{"measurement": "ED300", "setting": "Rattus norvegicus [1]", "value": 350, "unit": "µM/kg"}]}, {"compound": "CN(C)CCCN1c2cc(C(F)(F)F)ccc2Sc2sccc21", "values": [{"measurement": "ED300", "setting": "Rattus norvegicus [1]", "value": 6.1, "unit": "µM/kg"}, {"measurement": "HVA control", "setting": "Rattus norvegicus [2]", "value": 410, "unit": "%"}, {"measurement": "HVA control", "setting": "Rattus norvegicus [3]", "value": 430, "unit": "%"}, {"measurement": "HVA control", "setting": "Rattus norvegicus [4]", "value": 510, "unit": "%"}, {"measurement": "HVA control", "setting": "Rattus norvegicus [5]", "value": 250, "unit": "%"}, {"measurement": "HVA control", "setting": "Rattus norvegicus [6]", "value": 360, "unit": "%"}, {"measurement": "HVA control", "setting": "Rattus norvegicus [7]", "value": 510, "unit": "%"}, {"measurement": "HVA control", "setting": "Rattus norvegicus [8]", "value": 180, "unit": "%"}, {"measurement": "HVA control", "setting": "Rattus norvegicus [9]", "value": 240, "unit": "%"}, {"measurement": "HVA control", "setting": "Rattus norvegicus [10]", "value": 320, "unit": "%"}, {"measurement": "HVA control", "setting": "Rattus norvegicus [11]", "value": 280, "unit": "%"}, {"measurement": "HVA control", "setting": "Rattus norvegicus [12]", "value": 300, "unit": "%"}, {"measurement": "HVA control", "setting": "Rattus norvegicus [13]", "value": 350, "unit": "%"}]}, {"compound": "CN(C)CCCN1c2ccccc2Sc2cscc21", "values": [{"measurement": "ED300", "setting": "Rattus norvegicus [1]", "value": 460, "unit": "µM/kg"}]}, {"compound": "CN(C)CCCN1c2cscc2Sc2ccc(C(F)(F)F)cc21", "values": [{"measurement": "ED300", "setting": "Rattus norvegicus [1]", "value": 9.2, "unit": "µM/kg"}, {"measurement": "HVA control", "setting": "Rattus norvegicus [14]", "value": 340, "unit": "%"}, {"measurement": "HVA control", "setting": "Rattus norvegicus [15]", "value": 445, "unit": "%"}, {"measurement": "HVA control", "setting": "Rattus norvegicus [16]", "value": 140, "unit": "%"}, {"measurement": "HVA control", "setting": "Rattus norvegicus [5]", "value": 185, "unit": "%"}, {"measurement": "HVA control", "setting": "Rattus norvegicus [17]", "value": 260, "unit": "%"}, {"measurement": "HVA control", "setting": "Rattus norvegicus [18]", "value": 390, "unit": "%"}, {"measurement": "HVA control", "setting": "Rattus norvegicus [19]", "value": 125, "unit": "%"}, {"measurement": "HVA control", "setting": "Rattus norvegicus [8]", "value": 160, "unit": "%"}, {"measurement": "HVA control", "setting": "Rattus norvegicus [20]", "value": 210, "unit": "%"}, {"measurement": "HVA control", "setting": "Rattus norvegicus [10]", "value": 310, "unit": "%"}, {"measurement": "HVA control", "setting": "Rattus norvegicus [21]", "value": 270, "unit": "%"}, {"measurement": "HVA control", "setting": "Rattus norvegicus [22]", "value": 100, "unit": "%"}]}, {"compound": "CN(C)CCCN1c2cscc2Sc2ccc(Cl)cc21", "values": [{"measurement": "ED300", "setting": "Rattus norvegicus [1]", "value": 19.2, "unit": "µM/kg"}]}, {"compound": "CN(C)CCCN1c2cc(C(F)(F)F)ccc2Sc2ccsc21", "values": [{"measurement": "ED300", "setting": "Rattus norvegicus [1]", "value": 30.1, "unit": "µM/kg"}, {"measurement": "HVA control", "setting": "Rattus norvegicus [14]", "value": 130, "unit": "%"}, {"measurement": "HVA control", "setting": "Rattus norvegicus [4]", "value": 310, "unit": "%"}, {"measurement": "HVA control", "setting": "Rattus norvegicus [23]", "value": 440, "unit": "%"}, {"measurement": "HVA control", "setting": "Rattus norvegicus [17]", "value": 100, "unit": "%"}, {"measurement": "HVA control", "setting": "Rattus norvegicus [7]", "value": 180, "unit": "%"}, {"measurement": "HVA control", "setting": "Rattus norvegicus [24]", "value": 375, "unit": "%"}, {"measurement": "HVA control", "setting": "Rattus norvegicus [25]", "value": 200, "unit": "%"}, {"measurement": "HVA control", "setting": "Rattus norvegicus [12]", "value": 150, "unit": "%"}]}, {"compound": "CN(C)CCCN1c2ccccc2Sc2sccc21", "values": [{"measurement": "ED300", "setting": "Rattus norvegicus [1]", "value": 480, "unit": "µM/kg"}]}, {"compound": "CN(C)CCCN1c2cc(Cl)ccc2Sc2sccc21", "values": [{"measurement": "ED300", "setting": "Rattus norvegicus [1]", "value": 36, "unit": "µM/kg"}]}, {"compound": "Cl.OCCN1CCN(CCCN2c3ccccc3Sc3sccc32)CC1", "values": [{"measurement": "ED300", "setting": "Rattus norvegicus [1]", "value": 18.9, "unit": "µM/kg"}]}, {"compound": "Cl.OCCN1CCN(CCCN2c3cc(Cl)ccc3Sc3sccc32)CC1", "values": [{"measurement": "ED300", "setting": "Rattus norvegicus [1]", "value": 3.27, "unit": "µM/kg"}]}, {"compound": "Cl.OCCN1CCN(CCCN2c3cc(C(F)(F)F)ccc3Sc3ccsc32)CC1", "values": [{"measurement": "ED300", "setting": "Rattus norvegicus [1]", "value": 4, "unit": "µM/kg"}]}, {"compound": "Cl.OCCN1CCN(CCCN2c3cc(C(F)(F)F)ccc3Sc3sccc32)CC1", "values": [{"measurement": "ED300", "setting": "Rattus norvegicus [1]", "value": 0.75, "unit": "µM/kg"}]}, {"compound": "Cl.OCCN1CCN(CCCN2c3cscc3Sc3ccc(C(F)(F)F)cc32)CC1", "values": [{"measurement": "ED300", "setting": "Rattus norvegicus [1]", "value": 0.54, "unit": "µM/kg"}]}, {"compound": "Cl.OCCN1CCN(CCCN2c3cc(Cl)ccc3Sc3ccsc32)CC1", "values": [{"measurement": "ED300", "setting": "Rattus norvegicus [1]", "value": 20.5, "unit": "µM/kg"}]}, {"compound": "Cl.OCCN1CCN(CCCN2c3cscc3Sc3ccc(Cl)cc32)CC1", "values": [{"measurement": "ED300", "setting": "Rattus norvegicus [1]", "value": 1.5, "unit": "µM/kg"}]}, {"compound": "Cl.OCCN1CCN(CCCN2c3ccccc3Sc3cscc32)CC1", "values": [{"measurement": "ED300", "setting": "Rattus norvegicus [1]", "value": 13.7, "unit": "µM/kg"}]}]}
